Only some compounds are listed: those with a hit (about 0.58% of all), similar ones and a draw of the others.
TRPN1 ag = zebrafish TRPN1 (NompC) channel agonism. HEK293 zebrafish TRPN1-YFP, Fluo-8 calcium fluorescence; 100% = response to 87 µM carbachol. activation, % at 3 µM. hit rate 0.18% among 220,000;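 active = activation above its plate's cutoff, the mean activation of test wells on that plate plus 3 SD, cut at about 19% in these data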
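Assay system: Zebrafish TRPN1-YFP in HEK293 cells | Incubation: Dye loading 1 h at 37 °C, then 30 min room temperature | Measured by: Kinetic Fluo-8 fluorescence, ex 470-495, em 515-575 nm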
TRPML3 agonist = human mucolipin-3 channel agonism; HEK293 TRPML3-YFP, Fluo-8 calcium fluorescence; 100% = the carbachol control signal; hit rate 0.29% among 220,000; activation, % at 3 µM;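 active = activation above its plate's cutoff, the mean activation of the plate's test wells plus 3 SD, cut at about 12% in these data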
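Test system: TRPML3-YFP stable HEK293 cells. Doses: single point at 3 µM. Incubation: dye loading 1 h 37 °C then 30 min ambient, 125 s read. Signal: Fluo-8 calcium dye fluorescence, ex 470-495, em 515-575 nm. Measure: percent activation from peak-to-basal fluorescence ratio, scaled between DMSO and carbachol.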
OXTR potentiate = human OXTR potentiation. P30559. hit rate 0.061% among 320,000. CHO-OTR cells, Fluo-8 calcium fluorescence, potentiator mode; 0% = oxytocin EC15, 100% = EC100. activation, % at 3 µM;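 active = activation above that plate's cutoff, the mean activation of tested compounds plus 3 SD, cut at about 6.6% in these data, passing the limit was not always enough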
Target sequence (P30559 whole entry, looked up): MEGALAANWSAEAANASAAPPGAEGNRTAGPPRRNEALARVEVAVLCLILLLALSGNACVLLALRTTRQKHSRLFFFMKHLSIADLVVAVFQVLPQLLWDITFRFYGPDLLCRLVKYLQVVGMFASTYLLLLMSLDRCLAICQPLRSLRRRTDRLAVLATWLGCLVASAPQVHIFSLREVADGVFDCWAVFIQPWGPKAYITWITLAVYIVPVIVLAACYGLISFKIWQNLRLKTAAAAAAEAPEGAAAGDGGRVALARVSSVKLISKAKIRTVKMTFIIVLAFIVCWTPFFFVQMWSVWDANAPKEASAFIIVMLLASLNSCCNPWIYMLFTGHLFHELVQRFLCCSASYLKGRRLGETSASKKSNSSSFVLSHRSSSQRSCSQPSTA
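Measured by – Fluo-8 calcium dye fluorescence · Test system – human OTR in CHO cells · Dosing – one concentration, 3.0 µM compound · Controls – EC15 oxytocin alone as 0%, 75 nM oxytocin as 100% · Evaluation – normalized max/min fluorescence ratio, % activation · Timing – 6 min pre-incubation, 100 s read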
OXTR agonist = human OXTR agonism; CHO-OTR cells, Fluo-8 calcium fluorescence; normalized: DMSO 0%, oxytocin 100%; AID 2435; P30559; hit rate 0.32% among 320,000; activation, % at 3 µM;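 active = activation above the mean of all tested compounds plus 3 SD, cutoff set per screening run, cut at about 20% in these data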;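 also: peak over basal fluorescence ratio from a 100 s FLIPR kinetic read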
V1R ag counter = counter-screen for oxytocin receptor agonists: human V1a receptor agonists | P37288 | CHO-V1R cells, Fluo-8 calcium fluorescence, agonist mode; 0% DMSO, 100% 3 nM vasopressin | activation, % at 3 µM | hit rate 0.25% among 320,000;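 active = activation above the mean activation of all tested compounds plus 3 SD, per screening run, cut at about 20% in these data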;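 also: signal is peak over basal fluorescence ratio across a 100 second FLIPR read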
OXTR pot confirm = confirmation of human oxytocin receptor potentiators; shares compounds with OXTR potentiate; CHO-OTR cells, Fluo-8 calcium fluorescence, potentiation; scaled from low-dose to maximal oxytocin; activation, % at 3 µM; 180 tested, under 10 active;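 active = mean percent activation over triplicates above a cutoff set from solvent-only control plates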;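 also: compounds tested in the presence of an EC15 dose of oxytocin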
V1R ag confirm = human V1a receptor agonism, confirmation; hit rate 20% among 180; shares compounds with V1R ag counter; activation, % at 3 µM; CHO-V1R cells, Fluo-8 calcium fluorescence, agonist; AID 434964;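 active = average activation exceeds primary screen hit cutoff, cut at about 21% in these data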;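 also: peak over basal fluorescence ratio during a 100 s FLIPR read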
OXTR counter = activates oxytocin receptor in V1a agonist counter-screen; shares compounds with V1R ag counter; CHO-OTR cells, Fluo-8 calcium fluorescence; activation, % at 3 µM; hit rate 10% among 180;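 active = mean activation over three repeats above the cutoff from the earlier oxytocin receptor agonist screen, cut at about 20% in these data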;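 also: peak over minimum fluorescence ratio within a 100 second FLIPR read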
Of the large screens only hits and unclear results are named; the others gave an inactive call (follow-up assays come after a bar, where shown).

Oc1ccc(Cl)cc1C=Nc1ccc2c3c(cccc13)CC2	V1R ag counter 51 | V1R ag confirm inactive | OXTR counter inactive
C#CCOCCOCCOCCNc1nc(N2CCN(C(=O)CCCCCCCCCCNC(=O)[C@H](CCCCN)n3cc(CCCC(=O)O)nn3)CC2)nc(N2CCN(C(=O)CCCCCCCCCCNC(=O)[C@@H]([C@H](C)O)n3cc(C)nn3)CC2)n1	V1R ag counter 21 (no result: TRPN1 ag, TRPML3 agonist) | V1R ag confirm inactive | OXTR counter inactive
COc1ccc(S(=O)(=O)NN(C)C)cc1N(C)S(=O)(=O)c1ccc(Cl)cc1	none
O=C(/C=C/c1cccs1)Nc1ccc(Br)cn1	none
CC1(CCc2ccc3c(c2)OCO3)NCCc2c1[nH]c1ccccc21 (configuration not stated)	V1R ag counter 30 (no result: TRPN1 ag, TRPML3 agonist) | V1R ag confirm inactive | OXTR counter 22
Cc1cccc(NC(=S)NNC(=O)c2ccco2)c1	V1R ag counter 23 | V1R ag confirm inactive | OXTR counter inactive
CC(=O)c1ccc(OCC(=O)Nc2cccc(S(=O)(=O)N3CCCC3)c2)cc1	none (no result: TRPN1 ag, TRPML3 agonist)
O=C(N/N=C/c1sc(=O)[nH]c1-[n+]1ccccc1)c1ccccc1[O-]	none
Cc1ccc(S(=O)(=O)Nc2ccc(C(=O)N3CCCC3)cc2)cc1	none (no result: TRPN1 ag, TRPML3 agonist)
C#CCOCCOCCOCCNc1nc(N2CCN(C(=O)CCCCCCCCCCNC(=O)[C@H]([C@@H](C)CC)n3cc(CCCCCN)nn3)CC2)nc(N2CCN(C(=O)CCCCCCCCCCNC(=O)[C@H](CCCCN)n3cc(CCCC(=O)O)nn3)CC2)n1	V1R ag counter 20 (no result: TRPN1 ag, TRPML3 agonist) | V1R ag confirm inactive | OXTR counter inactive
O=C(CCc1nc(-c2ccccc2)no1)NC1CCCCCC1	none (no result: TRPN1 ag, TRPML3 agonist)
O=C(N/N=C/c1sc(=O)[nH]c1-[n+]1ccc2ccccc2c1)c1ccccc1[O-]	V1R ag counter 27 (no result: TRPN1 ag, TRPML3 agonist) | V1R ag confirm inactive | OXTR counter inactive
CCS(=O)(=O)c1nc(S(=O)(=O)c2ccc(Cl)cc2)c(N2CCc3ccccc3C2)s1	none
COc1ccc(Br)cc1CN(C)CC(O)COc1ccc(Br)cc1 (configuration not stated)	none (no result: TRPN1 ag, TRPML3 agonist)
CC(C#N)Sc1ccc(S(=O)(=O)N2CCCC2)cn1 (configuration not stated)	none (no result: TRPN1 ag, TRPML3 agonist)
COc1cccc(C(=O)Oc2cc(N)n(S(=O)(=O)c3ccc(C)cc3)n2)c1OC	V1R ag counter 28 | V1R ag confirm inactive | OXTR counter inactive
CC(=O)Nc1ccc(N=Cc2c(O)c(C(=O)Nc3ccccc3)cc3ccccc23)cc1	V1R ag counter 38 | V1R ag confirm 193 | OXTR counter 169
COc1ccc(C(=O)O)cc1S(=O)(=O)N(CCc1ccccc1)Cc1ccccc1	V1R ag counter 25 | V1R ag confirm inactive | OXTR counter inactive
COc1ccc(/C=C/CN2CCC(CO)(Cc3ccccc3Cl)CC2)cc1	V1R ag counter 28 | V1R ag confirm inactive | OXTR counter inactive
CSc1nnc(N2C(=O)C(O)=C(C(=O)c3ccco3)C2c2ccc(F)cc2)s1 (configuration not stated)	V1R ag counter 33 (no result: TRPN1 ag, TRPML3 agonist) | V1R ag confirm inactive | OXTR counter inactive
CCCn1c(SCC(=O)Nc2cccc(F)c2)nc(O)cc1=O	V1R ag counter 26 (no result: TRPN1 ag, TRPML3 agonist) | V1R ag confirm inactive | OXTR counter inactive
Cc1cccc(N2CCN(S(=O)(=O)c3ccc4c(c3)CCCN4C(=O)C3CCC3)CC2C)c1 (configuration not stated)	none (no result: TRPN1 ag, TRPML3 agonist)
CC1(C)CC(NCCN2CCN(C3=CC(=C(C#N)C#N)CC(C)(C)C3)CC2)=CC(=C(C#N)C#N)C1	none
CC(C)Cn1c(-c2ccc(Br)cc2)c[nH]c1=S	V1R ag counter 35 | V1R ag confirm inactive | OXTR counter inactive
Cc1ccc(CNC(=O)C2CCC(=O)N2C2CCCCC2)cc1 (configuration not stated)	OXTR potentiate 10 | OXTR pot confirm inactive
CCN1CCN(CC(=O)Nc2ccc(C(C)=O)cc2)CC1	none (no result: TRPN1 ag, TRPML3 agonist)
O=C(COc1ccccc1[N+](=O)[O-])N/N=C/c1ccc(O)c([N+](=O)[O-])c1	V1R ag counter 67 | V1R ag confirm inactive | OXTR counter inactive
CCCCC1C(=O)N(c2ccccc2)N(c2ccc(O)cc2)C1=O (configuration not stated)	none (no result: TRPN1 ag, TRPML3 agonist)
CSc1nnc(N2C(=O)C(O)=C(C(=O)c3ccco3)C2c2cccc(Cl)c2)s1 (configuration not stated)	V1R ag counter 45 (no result: TRPN1 ag, TRPML3 agonist) | V1R ag confirm inactive | OXTR counter inactive
CCc1cccc(NC(=O)CCCn2c(=O)[nH]c3ccsc3c2=O)c1	none (no result: TRPN1 ag, TRPML3 agonist)
CCCCCC(O)(c1ccc(OC)cc1)C(CN1CCOCC1)c1ccccc1 (configuration not stated)	V1R ag counter 24 (no result: TRPN1 ag, TRPML3 agonist) | V1R ag confirm inactive | OXTR counter inactive
CCc1ccc(CN(C)C(=O)CCc2nnc(CCc3ccccc3OC)o2)nc1	none
Cc1cc(S(=O)(=O)Nc2ccc(C(=O)NCC3(N4CCCCC4)CCCCC3)cc2)ccc1F	none (no result: TRPN1 ag, TRPML3 agonist)
Oc1ccc(Cl)cc1/C=N/c1nccs1	none
Nc1nc2ccccc2n1CCOc1ccc(Cl)cc1	none (no result: TRPN1 ag, TRPML3 agonist)
Cc1ccc(S(=O)(=O)N(C)c2c(C)ccc(S(=O)(=O)N3CCN(C)CC3)c2C)cc1	none
Cc1ccc(C2=NNC3(CCOC(C)(C)C3)S2)cc1 (configuration not stated)	none
O=C(c1ccccc1NS(=O)(=O)c1ccc(F)cc1)N1CCc2ccccc21	V1R ag counter 24 | V1R ag confirm inactive | OXTR counter inactive
COc1ccc(/C=C2/C(=O)C(C)(C(C)C)CCC2C)cc1 (configuration not stated)	V1R ag counter 20 (no result: TRPN1 ag, TRPML3 agonist) | V1R ag confirm inactive | OXTR counter inactive
O=C(CCNC(=O)c1ccc([N+](=O)[O-])cc1)NCc1cccs1	none (no result: TRPN1 ag, TRPML3 agonist)
CCOc1ccccc1NC(=O)CCc1nnc2ccc(N3CCC4(CC3)OCCO4)nn12	none (no result: TRPN1 ag, TRPML3 agonist)
CCSc1nnc(N2C(=O)C(O)=C(C(=O)c3ccco3)C2c2cccc(OC)c2)s1 (configuration not stated)	V1R ag counter 31 (no result: TRPN1 ag, TRPML3 agonist) | V1R ag confirm inactive | OXTR counter inactive

Screening results deposited in PubChem by The Scripps Research Institute Molecular Screening Center.
